{"source": "ChEMBL document CHEMBL1138439", "about": "“Synthesis and structure-activity relationship of novel diarylpyrazole imide analogues as CB1 cannabinoid receptor ligands” (Bioorg Med Chem, 2009)"}
{"biological_target": "Cannabinoid receptor 1 (Rattus norvegicus, UniProt P20272)", "sequence (P20272 whole entry)": "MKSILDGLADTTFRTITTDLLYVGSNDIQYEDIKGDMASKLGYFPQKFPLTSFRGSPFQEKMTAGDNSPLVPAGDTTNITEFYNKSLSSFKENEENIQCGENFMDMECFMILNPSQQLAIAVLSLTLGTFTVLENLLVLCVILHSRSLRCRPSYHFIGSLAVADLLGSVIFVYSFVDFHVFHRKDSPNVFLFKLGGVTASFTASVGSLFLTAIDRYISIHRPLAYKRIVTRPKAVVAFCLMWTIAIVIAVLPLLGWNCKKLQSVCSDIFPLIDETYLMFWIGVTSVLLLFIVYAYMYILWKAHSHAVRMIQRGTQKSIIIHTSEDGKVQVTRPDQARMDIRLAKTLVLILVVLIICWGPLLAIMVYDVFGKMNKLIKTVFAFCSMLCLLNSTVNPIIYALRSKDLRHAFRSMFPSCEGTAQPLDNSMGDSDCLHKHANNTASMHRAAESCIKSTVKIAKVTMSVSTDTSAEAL", "assay": "(§1) Displacement of [3H]CP-55940 from CB1R in Sprague-Dawley rat cerebellar membrane", "parameters": "species or system Cerebellum", "conditions": "not given"}
{"smiles": "Cc1c(C(=O)NC(=O)NCC2CCCCC2)nn(-c2ccc(Cl)cc2Cl)c1-c1ccc(Cl)cc1", "IC50": "ND(Insoluble)"}
{"smiles": "Cc1c(C(=O)NC(=O)NC(C)(C)C)nn(-c2ccc(Cl)cc2Cl)c1-c1ccc(Cl)cc1", "IC50": "ND(Insoluble)"}
{"biological_target": "Cannabinoid receptor 1 (Rattus norvegicus, UniProt P20272)", "assay": "as §1", "parameters": "species or system Cerebellum", "conditions": "read-out: IC50", "units": {"IC50": "µM"}}
{"smiles": "CCCCS(=O)(=O)NC(=O)c1nn(-c2ccc(Cl)cc2Cl)c(-c2ccc(Cl)cc2)c1C", "IC50": "> 10"}
{"smiles": "Cc1c(C(=O)N(C)C(=O)C2CCCCC2)nn(-c2ccc(Cl)cc2Cl)c1-c1ccc(Cl)cc1", "IC50": 0.167}
{"smiles": "CCCS(=O)(=O)NC(=O)c1nn(-c2ccc(Cl)cc2Cl)c(-c2ccc(Cl)cc2)c1C", "IC50": "> 10"}
{"smiles": "Cc1c(C(=O)NS(=O)(=O)C(C)C)nn(-c2ccc(Cl)cc2Cl)c1-c1ccc(Cl)cc1", "IC50": "> 10"}
{"smiles": "Cc1c(C(=O)NS(=O)(=O)Cc2ccccc2)nn(-c2ccc(Cl)cc2Cl)c1-c1ccc(Cl)cc1", "IC50": "> 10"}
{"smiles": "Cc1c(C(=O)N(C)C(=O)C(C)(C)C)nn(-c2ccc(Cl)cc2Cl)c1-c1ccc(Cl)cc1", "IC50": 0.22}
{"smiles": "Cc1c(C(=O)NS(=O)(=O)c2ccc(F)cc2)nn(-c2ccc(Cl)cc2Cl)c1-c1ccc(Cl)cc1", "IC50": 1.2}
{"smiles": "Cc1c(C(=O)NS(=O)(=O)c2cccc(F)c2)nn(-c2ccc(Cl)cc2Cl)c1-c1ccc(Cl)cc1", "IC50": "> 10"}
{"smiles": "CCC(CC)C(=O)N(C)C(=O)c1nn(-c2ccc(Cl)cc2Cl)c(-c2ccc(Cl)cc2)c1C", "IC50": 0.265}
{"smiles": "Cc1c(C(=O)NS(=O)(=O)c2ccccc2)nn(-c2ccc(Cl)cc2Cl)c1-c1ccc(Cl)cc1", "IC50": 3.64}
{"smiles": "CCC(C)(C)C(=O)N(C)C(=O)c1nn(-c2ccc(Cl)cc2Cl)c(-c2ccc(Cl)cc2)c1C", "IC50": 0.227}
{"smiles": "Cc1ccc(S(=O)(=O)NC(=O)c2nn(-c3ccc(Cl)cc3Cl)c(-c3ccc(Cl)cc3)c2C)cc1", "IC50": "> 10"}
{"smiles": "Cc1c(C(=O)NS(=O)(=O)c2ccc(Cl)cc2)nn(-c2ccc(Cl)cc2Cl)c1-c1ccc(Cl)cc1", "IC50": "> 10"}
{"smiles": "CCCC(CCC)C(=O)N(C)C(=O)c1nn(-c2ccc(Cl)cc2Cl)c(-c2ccc(Cl)cc2)c1C", "IC50": 0.247}
{"smiles": "Cc1c(C(=O)NS(=O)(=O)c2cccc(Cl)c2)nn(-c2ccc(Cl)cc2Cl)c1-c1ccc(Cl)cc1", "IC50": 1.2}
{"test_system": "Mus musculus", "assay": "Reduction in body weight of diet induced obese C57BL/6J mouse at 10 mL/kg, po for 14 days", "type": "functional", "parameters": "scale not given: the % may be the effect or the level left", "conditions": "not given", "summary_of_the_method": "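Body weight change (g) from start was tracked daily over days 0–14 and compared with a vehicle-treated control group.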", "units": {"Activity": "%"}}
{"smiles": "Cc1c(C(=O)NC(=O)C(C)(C)C)nn(-c2ccc(Cl)cc2Cl)c1-c1ccc(Cl)cc1", "Activity": 2.2}
{"smiles": "Cc1c(C(=O)NN2CCCCC2)nn(-c2ccc(Cl)cc2Cl)c1-c1ccc(Cl)cc1", "note": "[RIMONABANT]", "Activity": 11.5}
